Bioassay records from PubChem.
CaV13 ICDI inh – Disruptors of the CACNA1D IQ motif to Ca2+-dependent inactivation inhibitor domain association, primary screening, Förster resonance energy transfer in intact living …; HEK cells, CFP/YFP FRET ICDI-IQ, plate reader, 10 min; percent FRET-ratio fall versus neutral wells; inhibition, % at 12.3 µM; hit rate 0.098% among 340,000; AID 743397;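 active means mean replicate inhibition of at least 30% and at least 1% of replicates passing that level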;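 further: 0% = median of the neutral control wells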
T cell modulator – modulates CD8 T cell binding to vesicles; 2C CD8+ T cell-vesicle binding, flow cytometry; stronger effect = lower value; AID 2052; response (vesicle binding), % at 7 µM; hit rate 0.068% among 330,000;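 active means response, share of CD8 T cells binding vesicles, and their 90th percentile fluorescence all below set limits, cut at about 80% in these data, passing the limit was not always enough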;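 further: values below 100% mean blocked vesicle binding to the CD8+ T cells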
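Material: murine 2C transgenic CD8+ T lymphocytes / Also added: QL9-peptide-loaded Drosophila micro-vesicles bearing Ld, ICAM-1 and B7-1 / Schedule: binding step 1.5 h, 37 °C, antibody labelling 20 min, ice / Signal: flow cytometry, PE anti-B7-1 (FL2) versus Alexa647 anti-CD8 (FL8), PFA-fixed / Evaluation: percent CD8+ FL2 mean versus row control / Benchmarks: naked versus QL9-loaded vesicles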
GRK2 aptamer HTS – inhibitors of human GRK2 displacing RNA aptamer; P25098; bead flow cytometry, FAM-aptamer displacement from GRK2; inhibition of aptamer binding, % at 10 µM; hit rate 0.59% among 330,000; AID 488847;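 active means inhibition of aptamer binding above 40%, roughly 3 SD of noise, on plates passing a quality check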;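 further: median bead fluorescence of bound FAM aptamer so fluorescent compounds give negative values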
procasp7 counter – activates human procaspase-7, counter-screen for procaspase-3 activators | P55210 | recombinant procaspase-7, Ac-DEVD-pNA absorbance 405 nm; D23A/D198A/D206A triple mutant, cannot self-cleave; scale: DMSO 0, 5 µM enzyme 100 | activation, % at 8.5 µM | hit rate 0.093% among 330,000 | AID 463210;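 active means percent activation above the screen-wide mean plus 3 SD, cut at about 25% in these data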
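Material: Procaspase-7 triple mutant (PC-7 D3A) | Quantity: 2 µM procaspase-7 mutant as dispensed | Reagent: DEVD-pNA substrate | Times: 1 h preincubation, 2 h reaction | Technique: 405 nm absorbance of p-nitroaniline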
proCasp3 act – activates human procaspase-3 | recombinant procaspase-3 D3A, Ac-DEVD-pNA absorbance 405 nm | activation, % at 8.5 µM | hit rate 0.11% among 330,000 | AID 463141;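 active means activation above the mean of all tested compounds plus 3 SD, cut at about 21% in these data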;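 further: 0% = DMSO alone and 100% = DMSO wells spiked with extra 5 µM PC-3 D3A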
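Assay system – Procaspase-3 D3A mutant · Benchmarks – DMSO low control, extra-enzyme high control · Technique – 405 nm absorbance of p-nitroaniline, reads at 0 and 120 min · Doses – 8.5 µM nominal · Measure – % activation between DMSO and enzyme-spiked controls · Also added – Ac-DEVD-pNA chromogenic peptide substrate · Schedule – 1 h compound preincubation, 2 h substrate hydrolysis at 25 °C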
aDG glyco up – alpha-DG glycosylation activation | Pro5-aDG cells, alpha-DG glycosylation AlphaScreen (IIH6); 0% Pro5, 100% B10-LARGE cell signal | activation, % at 10 µM | hit rate 0.22% among 360,000 | AID 624168;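 active means activation of at least 8% versus controls, or a plate z-score of at least 8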;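 further: Pro5 are CHO cells carrying HIG-tagged alpha-DG that lacks glycosylation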
procasp7 triplic – activates human procaspase-7, counter-screen for procaspase-3 activators; shares compounds with proCasp3 act; recombinant procaspase-7, Ac-DEVD-pNA absorbance; asp23/198/206-to-Ala mutant, cannot self-cleave; activation, % at 8.5 µM; 210 tested, under 10 active; AID 488941;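 active means mean activation above a set limit taken from an earlier procaspase-7 screen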;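 further: 0% = DMSO wells and 100% = DMSO plus 5 µM procaspase-7 enzyme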
procasp3 conf – confirmation of human procaspase-3 activators. shares compounds with proCasp3 act. recombinant PC-3 D3A, Ac-DEVD-pNA absorbance 405 nm; 100% is higher-enzyme control. activation, % at 8.5 µM. hit rate 10% among 210. AID 488954;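 active means mean activation above a set limit carried over from the earlier primary screen, cut at about 22% in these data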
* hit, by the source's call; i = inactive; / = no result given. Only some compounds are listed: those with a hit (about 1.1% of all), similar ones and a draw of the others.

SMILES	CaV13 ICDI inh	T cell modulator	GRK2 aptamer HTS	procasp7 counter	proCasp3 act	aDG glyco up	procasp7 triplic	procasp3 conf
COC(=O)C1=C(CS(=O)(=O)c2ccccc2)NC(=O)NC1c1ccc(OC)c(OC)c1 (stereo not drawn)	-7	439	0	-4	3	0	/	/
CC(C)OC(=O)CNc1n[nH]c(=S)[nH]c1=O	3	/	/	/	/	0	/	/
C=CCN(c1ccccc1)S(=O)(=O)c1cccc(C(=O)Oc2ccc3c(C)cc(=O)oc3c2)c1	-6	301	0	21	21*	0	-7	-7
CCc1nnc(NC(=O)CSc2nnc3c(C)cc4c(C)ccc(C)c4n23)s1	-2	259	3	0	22*	0	3	4
O=C(N[C@H](Cc1ccccc1)C(=O)NCCN1CCOCC1)[C@H]1O[C@@H](n2ccc(=O)[nH]c2=O)[C@H](O)[C@@H]1O	-8	/	/	/	/	/	/	/
O=c1[nH]c2ccccc2nc1-c1cccs1	-5	243	6	1	34*	0	-22	-14
O=C1C2C(c3ccccc3)=NN(c3ccccc3)C2C(=O)N1c1ccccc1 (stereo not drawn)	-3	250	0	25	23*	0	36*	47*
COC(=O)C1=C(C)N(C)C(=NCC2CC2)NC1c1ccc(F)cc1 (stereo not drawn)	-4	/	/	/	/	/	/	/
COc1ccccc1N1CCN(/N=C/c2ccc([N+](=O)[O-])cc2)CC1	-20	189	1	/	/	0	/	/
CCN(CC)S(=O)(=O)c1ccc2c(c1)c(=O)c(C(=O)N1CCOCC1)cn2C	-4	476	0	7	46*	0	3	1
Oc1c(Br)cc(Br)cc1/C=N/NC(=S)N[C@H]1CC2C=CC1C2 (stereo partly drawn)	22	411	1	19	23*	0	19	31*
O=S(=O)(NC1CCCCC1)c1ccc(S(=O)(=O)N2CCN3CCCC3C2)cc1 (stereo not drawn)	-11	622	3	9	37*	0	3	5
Cc1ccc2nc(-c3ccc(NC(=O)CSc4ccccc4)cc3)[nH]c2c1	-13	344	0	-7	-2	1	/	/
C[C@@H]1ON(C)[C@H]2C[C@H]3c4[nH]c5c(-c6ccc7c(c6)OCO7)cccc5c4CCN3C(=O)[C@@H]12	-4	/	/	/	/	/	/	/
COCCn1c(=NC(=O)c2cc(-c3cccs3)nc3ccccc23)sc2cc(S(N)(=O)=O)ccc21	-3	i	4	9	44*	0	0	-3
COc1ccc(-c2ccc(C#N)c(SCC(=O)OCc3ccccc3)n2)cc1OC	-6	351	2	10	34*	2	4	6
Nc1ncnc2c1ncn2[C@@H]1O[C@H](CNCc2ccc(-c3cc(C(F)(F)F)ccc3Cl)o2)[C@@H](O)[C@H]1O	-6	/	3	-10	-11	0	/	/
O=C(CCC1CCN(C(=O)CC2=CCCCC2)CC1)NCc1ccc(F)cc1	-9	/	/	/	/	0	/	/
Cc1cc(N/N=C/c2ccc(N(C)C)cc2)c2ccccc2n1	-3	212	0	24	28*	0	-4	-6
Cc1ccc(S(=O)(=O)Nc2ccc(-c3nc4ccc(C)cc4s3)cc2)cc1	-5	140	12	23	23*	0	13	13
CC(=O)Nc1ccc(-n2nnnc2SCC(=O)N2CCN(C(=O)c3ccco3)CC2)cc1	-5	302	0	2	4	0	/	/
